Source: ChEMBL document CHEMBL2057082, “Discovery of N-(4-methoxy-7-methylbenzo[d]thiazol-2-yl)isonicatinamide, ML293, as a novel, selective and brain penetrant positive allosteric modulator of the muscarinic 4 (M4) receptor” (Bioorg Med Chem Lett, 2012)
Active and inactive are the calls of the source. No cut-off for these calls is given here.

Tests used:
[1] = target: Muscarinic acetylcholine receptor M3 (Homo sapiens) (UniProt P20309); test: Activity at human M3 receptor expressed in CHO cells coexpressing Gqi5 assessed as effect on acetylcholine induced calcium mobilization up to 30 uM incubated for 144 secs prior to acetylcholine addition by Fluo-4-AM staining; assay type: functional, cell-based
[2] = Drug uptake in rat hepatic portal vein at 10 mg/kg, po administered as single dose measured at 1 hr; assay type: ADME, organism-based; design: dose 10 mg/kg, route oral; settings: read-out: Drug uptake
Method in brief: (§1)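 Rats got a single 10 mg/kg oral dose. At a single 1 h time point, brain (ng/g tissue), plasma and hepatic portal vein concentrations were measured, giving brain:plasma and portal vein:plasma ratios. The portal vein:plasma ratio was taken as an indicator of the extent of oxidative metabolism.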

Plasma [3] = test: Fraction unbound in human plasma; assay type: ADME, cell-free
Method in brief: (§2)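 Plasma protein binding was measured by equilibrium dialysis in human and rat plasma and reported as % unbound.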

[4] = Intrinsic clearance in rat liver microsomes; assay type: ADME, Microsome; settings: read-out: CLH
Method in brief: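 Intrinsic clearance was measured in human and rat hepatic microsomes to assess oxidative metabolism, with predicted hepatic clearance given in mL/min/kg.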

[5] = AUC in rat at 1 mg/kg, iv; assay type: ADME, organism-based; design: dose 1 mg/kg, route intravenous; settings: plasma
[6] = Plasma concentration in rat at 10 mg/kg, po administered as single dose measured at 1 hr; assay type: ADME, organism-based; design: dose 10 mg/kg, route oral
Method in brief: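 Rats received a single 10 mg/kg oral dose. At 1 h, drug was measured in brain (ng/g), plasma and hepatic portal vein, and brain:plasma and HPV:plasma ratios were calculated.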

[7] = target: T1, Muscarinic acetylcholine receptor M2 (Homo sapiens) (UniProt P08172); test: Activity at human M2 receptor expressed in CHO cells coexpressing Gqi5 assessed as effect on acetylcholine induced calcium mobilization up to 30 uM incubated for 144 secs prior to acetylcholine addition by Fluo-4-AM staining; assay type: functional, cell-based
T1 sequence (whole entry): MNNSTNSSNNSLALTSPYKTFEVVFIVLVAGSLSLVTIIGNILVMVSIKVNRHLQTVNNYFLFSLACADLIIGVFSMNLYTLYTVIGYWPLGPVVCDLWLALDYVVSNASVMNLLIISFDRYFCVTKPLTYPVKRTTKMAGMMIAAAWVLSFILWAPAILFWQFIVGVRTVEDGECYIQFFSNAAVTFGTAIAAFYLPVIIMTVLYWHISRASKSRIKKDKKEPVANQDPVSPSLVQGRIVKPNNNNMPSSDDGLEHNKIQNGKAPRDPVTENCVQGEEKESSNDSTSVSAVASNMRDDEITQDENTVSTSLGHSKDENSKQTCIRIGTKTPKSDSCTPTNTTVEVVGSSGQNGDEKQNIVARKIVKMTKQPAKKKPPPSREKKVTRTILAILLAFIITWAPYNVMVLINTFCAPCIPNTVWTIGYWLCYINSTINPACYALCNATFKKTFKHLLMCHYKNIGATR
Method in brief: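 Off-target mode: CHO-K1 lines stably expressing hM1, hM3 or hM5 (wild-type) or hM2 cotransfected with Gqi5, plated 15,000 cells/well, grown overnight at 37 °C. Fluo-4 AM loading 45 min at 37 °C in HBSS/20 mM HEPES/2.5 mM probenecid. Compound (up to 30 µM, 0.3% DMSO final) added 144 s before ACh. Calcium read kinetically at 37 °C.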

[8] = target: T2, Muscarinic acetylcholine receptor M4 (Homo sapiens, UniProt P08173); test: Positive allosteric modulation of human M4 receptor expressed in CHO-K1 cells coexpressing Gqi5 assessed as potentiation of acetylcholine-mediated calcium mobilization incubated for 144 secs prior to acetylcholine addition by Fluo-4-AM staining; assay type: functional, cell-based
T2 sequence (P08173 whole entry): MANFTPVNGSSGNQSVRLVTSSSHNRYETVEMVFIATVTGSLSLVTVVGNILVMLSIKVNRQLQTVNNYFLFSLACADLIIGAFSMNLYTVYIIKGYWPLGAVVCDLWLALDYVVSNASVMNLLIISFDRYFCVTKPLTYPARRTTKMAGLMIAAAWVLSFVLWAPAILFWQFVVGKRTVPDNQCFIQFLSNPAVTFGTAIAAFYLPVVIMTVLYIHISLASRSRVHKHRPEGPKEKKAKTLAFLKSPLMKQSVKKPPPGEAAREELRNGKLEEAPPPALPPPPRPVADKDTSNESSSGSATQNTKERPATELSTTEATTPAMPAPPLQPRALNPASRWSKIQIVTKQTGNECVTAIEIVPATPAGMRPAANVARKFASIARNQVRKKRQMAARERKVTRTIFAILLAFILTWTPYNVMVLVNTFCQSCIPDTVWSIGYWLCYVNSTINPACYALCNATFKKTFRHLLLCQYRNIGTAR
Method in brief: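 hM4 stably cotransfected with chimeric Gqi5 in CHO-K1 cells. Cells plated overnight at 37 °C, loaded with Fluo-4 AM for 45 min at 37 °C in HBSS/20 mM HEPES/2.5 mM probenecid. Compound pretreated 144 s (0.3% DMSO final), then EC20 ACh, then EC80 ACh 86 s later; kinetic fluorescence at 37 °C.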

[9] = Half life in rat at 1 mg/kg, iv; assay type: ADME, organism-based; design: dose 1 mg/kg, route intravenous; settings: in vivo
[10] = Mean residence time in rat at 1 mg/kg, iv; assay type: ADME, organism-based; design: dose 1 mg/kg, route intravenous; settings: in vivo
Brain = test: Fraction unbound in rat brain homogenate; assay type: ADME, tissue-based
Method in brief: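 Binding was measured in rat brain homogenate and reported as % unbound fraction.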

[11] = target: T3, Muscarinic acetylcholine receptor M1 (Homo sapiens) (UniProt P11229); test: Activity at human M1 receptor expressed in CHO-K1 cells coexpressing Gqi5 assessed as effect on acetylcholine induced calcium mobilization up to 30 uM incubated for 144 secs prior to acetylcholine addition by Fluo-4-AM staining; assay type: functional, cell-based
T3 sequence (whole entry): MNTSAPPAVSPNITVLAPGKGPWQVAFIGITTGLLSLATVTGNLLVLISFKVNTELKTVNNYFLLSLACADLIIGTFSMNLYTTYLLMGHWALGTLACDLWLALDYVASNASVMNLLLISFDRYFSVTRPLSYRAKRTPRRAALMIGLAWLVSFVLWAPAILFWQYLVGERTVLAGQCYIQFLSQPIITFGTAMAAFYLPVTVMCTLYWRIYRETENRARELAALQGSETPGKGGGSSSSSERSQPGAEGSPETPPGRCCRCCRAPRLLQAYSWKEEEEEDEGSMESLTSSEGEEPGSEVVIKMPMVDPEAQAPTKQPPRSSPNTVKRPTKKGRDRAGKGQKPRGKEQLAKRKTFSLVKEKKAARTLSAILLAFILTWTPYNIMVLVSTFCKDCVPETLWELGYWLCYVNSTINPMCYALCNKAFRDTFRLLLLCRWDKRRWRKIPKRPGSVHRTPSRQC

[12] = Drug uptake in rat brain assessed per gram of tissue at 10 mg/kg, po administered as single dose measured at 1 hr; assay type: ADME, organism-based; design: dose 10 mg/kg, route oral; settings: read-out: Drug uptake; method in brief: as §1
Plasma [13] = test: Fraction unbound in rat plasma; assay type: ADME, cell-free; method in brief: as §2
[14] = target: T4, Muscarinic acetylcholine receptor M4 (Homo sapiens) (UniProt P08173); test: Positive allosteric modulation of human M4 receptor expressed in CHO-K1 cells coexpressing Gqi5 assessed as potentiation of acetylcholine-mediated calcium mobilization incubated for 144 secs prior to acetylcholine addition by Fluo-4-AM staining relative to acetylcholine; assay type: functional, cell-based
T4 sequence (whole entry): T2 sequence (P08173 whole entry)
Method in brief: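 hM4-Gqi5 CHO-K1 cells, plated overnight, loaded with Fluo-4 AM (45 min, 37 °C). Compound (0.3% DMSO final) preincubated 144 s, then ACh EC20 added, and EC80 added 86 s later; 1 mM ACh wells for normalization. Calcium read at 37 °C, normalized to baseline and then to maximal ACh response. EC50 from four-parameter logistic fit; three independent determinations in triplicate.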

[15] = Plasma clearance in rat at 1mg/kg, iv; assay type: ADME, organism-based
[16] = Volume of distribution at steady state in rat at 1 mg/kg, iv; assay type: ADME, organism-based; design: dose 1 mg/kg, route intravenous; settings: in vivo, read-out: Vdss
[17] = target: T5, Muscarinic acetylcholine receptor M5 (Homo sapiens) (UniProt P08912); test: Activity at human M5 receptor expressed in CHO cells coexpressing Gqi5 assessed as effect on acetylcholine induced calcium mobilization up to 30 uM incubated for 144 secs prior to acetylcholine addition by Fluo-4-AM staining; assay type: functional, cell-based
T5 sequence (whole entry): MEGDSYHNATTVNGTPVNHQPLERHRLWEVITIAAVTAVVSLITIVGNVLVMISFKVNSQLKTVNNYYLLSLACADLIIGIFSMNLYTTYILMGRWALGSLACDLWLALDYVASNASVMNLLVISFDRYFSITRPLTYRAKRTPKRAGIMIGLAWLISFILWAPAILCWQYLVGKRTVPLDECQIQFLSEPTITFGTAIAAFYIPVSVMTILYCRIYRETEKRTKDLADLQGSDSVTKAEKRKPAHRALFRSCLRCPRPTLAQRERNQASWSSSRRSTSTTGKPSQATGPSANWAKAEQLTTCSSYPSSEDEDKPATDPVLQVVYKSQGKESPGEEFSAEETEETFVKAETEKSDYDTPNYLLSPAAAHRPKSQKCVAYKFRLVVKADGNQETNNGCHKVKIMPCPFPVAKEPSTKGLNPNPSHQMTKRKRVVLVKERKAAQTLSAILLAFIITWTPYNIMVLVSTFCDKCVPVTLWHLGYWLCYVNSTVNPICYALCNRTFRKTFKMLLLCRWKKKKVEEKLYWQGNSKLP

Sequence of Muscarinic acetylcholine receptor M3 (Homo sapiens) (P20309 whole entry, looked up): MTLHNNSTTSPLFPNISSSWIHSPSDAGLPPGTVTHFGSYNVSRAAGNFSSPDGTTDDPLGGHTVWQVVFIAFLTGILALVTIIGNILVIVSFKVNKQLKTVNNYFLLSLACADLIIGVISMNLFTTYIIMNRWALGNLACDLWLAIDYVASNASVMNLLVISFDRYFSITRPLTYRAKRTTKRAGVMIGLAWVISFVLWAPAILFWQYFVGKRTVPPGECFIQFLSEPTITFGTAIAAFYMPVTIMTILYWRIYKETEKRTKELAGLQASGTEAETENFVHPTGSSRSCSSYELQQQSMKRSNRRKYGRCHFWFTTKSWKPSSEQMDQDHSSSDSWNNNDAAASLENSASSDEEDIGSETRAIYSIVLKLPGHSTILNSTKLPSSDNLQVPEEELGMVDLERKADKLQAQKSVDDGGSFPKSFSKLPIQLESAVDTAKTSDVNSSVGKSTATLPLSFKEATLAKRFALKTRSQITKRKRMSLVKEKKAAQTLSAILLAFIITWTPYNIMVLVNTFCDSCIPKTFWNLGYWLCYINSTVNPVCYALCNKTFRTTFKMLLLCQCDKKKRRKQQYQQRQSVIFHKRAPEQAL

COc1ccc(C)c2sc(NC(=O)c3ccncc3)nc12
Activity [1]: inactive
concentration at 1 h [2]: 3070 ng/mL
Fu (Plasma [3]): 1%
CLint scaled [4]: 48.5 mL/min/kg
AUC [5]: 1440 ng·h/mL
concentration at 1 h [6]: 3740 ng/mL
Activity [7]: inactive
EC50 [8]: 1290 nM
half-life [9]: 0.95 h
MRT [10]: 1.42 h
Fu (Brain): 0.9%
Activity [11]: inactive
concentration at 1 h [12]: 3090 ng/g
Fu (Plasma [13]): 3.2%
%max [14]: 65.2%
clearance [15]: 11.5 mL/min/kg
Vd [16]: 0.97 L/kg
Activity [17]: inactive
